CHO parental Ca = ATP-evoked calcium signal inhibitors, parental CHO, primary screen, counter-screen for OX1R antagonist project, cell-based, fluorescence, Fluo-8 calcium dye. inhibition, % at 5.6 µM. parental CHO-K1, ATP-induced calcium, Fluo-8 fluorescence. 0.63% of 330,000 active;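 active = inhibition above that plate's mean sample inhibition plus 3 SD, cut at about 26% in these data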;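 also: 0% = ATP-challenged DMSO wells and 100% = DMSO wells without ATP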
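Material – parental CHO cells · Reagent – ATP stimulus · Compound – single nominal dose of 5.6 µM per compound · Detection – Fluo-8 fluorescence · Read-out basis – percent inhibition of calcium signal · Controls – ATP-challenged DMSO wells low, unchallenged DMSO wells high · Repeats – no replicates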
GPR7 antagonist = GPR7 receptor antagonists, primary screen, cell-based, fluorescence, single concentration | AID 1861, 2009 | 1.1% of 290,000 active | Neuropeptides B/W receptor type 1 (Homo sapiens), P48145 | inhibition, % at 4.4 µM | GPR7-expressing cells, fluorescence antagonist assay; in the data active = inhibition above about 16%, passing the limit was not always enough;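 also: cells stimulated with the agonist NPW; 0% = agonist with vehicle and 100% = vehicle without agonist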
OX1R antag-1 = antagonists of human orexin 1 receptor (OX1R); Orexin/Hypocretin receptor type 1 (Homo sapiens), O43613; 1.8% of 330,000 active; OX1R-expressing cells, FRET antagonist read-out; inhibition, % at 6.6 µM; in the data active = inhibition mostly above about 38%, no sharp cut-off; inactive = mostly below about 40%;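 also: 0% = agonist challenge alone and 100% = reference antagonist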
Target sequence (O43613 whole entry, looked up): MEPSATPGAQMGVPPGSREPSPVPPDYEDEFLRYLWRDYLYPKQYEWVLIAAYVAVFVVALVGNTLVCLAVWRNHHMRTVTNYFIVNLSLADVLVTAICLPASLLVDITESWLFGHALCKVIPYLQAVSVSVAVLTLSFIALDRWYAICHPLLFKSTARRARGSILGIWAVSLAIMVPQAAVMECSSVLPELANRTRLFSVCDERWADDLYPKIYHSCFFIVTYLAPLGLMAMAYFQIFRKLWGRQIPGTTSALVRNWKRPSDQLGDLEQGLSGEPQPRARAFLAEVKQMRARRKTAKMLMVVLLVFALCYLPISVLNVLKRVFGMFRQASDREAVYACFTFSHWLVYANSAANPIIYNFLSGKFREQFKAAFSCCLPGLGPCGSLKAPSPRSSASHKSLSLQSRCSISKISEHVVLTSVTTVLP
OX1R antag-2 = OX1R (HCRTR1) antagonists, primary screen, fluorescence, CHO/OX1R cells, Fluo-8 calcium, orexin A; inhibition, % at 5 µM; Orexin/Hypocretin receptor type 1 (Homo sapiens), O43613; 0.43% of 330,000 active; Fluo-8 calcium fluorescence;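 active = inhibition above its plate's threshold, mean inhibition of all tested compounds on the plate plus 3 SD, cut at about 37% in these data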;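 also: 0% = orexin A challenge wells and 100% = SB-334867-A antagonist wells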
TAAR1 agonist = human TAAR1 agonists, primary screen, Fluo-8 calcium fluorescence, CHO RD-HGA16 cells; Trace amine-associated receptor 1 (Homo sapiens), Q96RJ0; vehicle wells 0%, saturating PEA agonist 100%; activation, % at 3 µM; 0.99% of 360,000 active; AID 624467, 2012;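 active = activation above the mean activation of all test compounds in the run plus 3 SD, cut at about 38% in these data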
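Test system: RD-HGA16 (CHO) cells co-expressing Gα16 and hTAAR1; dosing: one-point dosing at 3 µM (nominal); timing: 17-24 h seeding, 75 min 37 °C dye, 30 min RT; signal: kinetic Fluo-8 calcium fluorescence; read-out basis: % activation relative to PEA EC100 response; controls: DMSO and PEA EC100; replicates: n 1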
TAAR1 antagonist = human TAAR1 antagonists, primary screen, Fluo-8 calcium fluorescence, CHO RD-HGA16 cells. 1.5% of 360,000 active. inhibition, % at 3 µM. AID 624466, 2012. Trace amine-associated receptor 1 (Homo sapiens), Q96RJ0. antagonist;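 active = inhibition above a per-plate cutoff, the mean inhibition of test compounds on that plate plus 3 SD, cut at about 49% in these data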;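 also: 0% = DMSO plus EC80 beta-PEA response and 100% = DMSO alone without agonist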
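Test system – hTAAR1-expressing CHO RD-HGA16 cells, Gα16-coupled · Also added – β-PEA at EC80 concentration, post-compound challenge · Compound – 3 µM, single point · Incubation – dye loading 75 min at 37 °C, then 30 min room temperature · Measured by – Fluo-8 intracellular calcium dye fluorescence, real-time kinetic reads · Benchmarks – vehicle and agonist controls · Replicates – singlicate, one well per test compound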
TAAR1 nonsel count = nonselective antagonists in TAAR1 counter-screen cells, counter-screen for hTAAR1 antagonist project, cell-based, fluorescence, calcium; 77% of 2,400 active; inhibition, % at 3 µM; counterscreen cell line, antagonist mode; shares compounds with TAAR1 antagonist; AID 651780, 2012; in the data active = inhibition above about 22%;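 also: CHO-Ga16 host cells stimulated with ATP at an EC80 level; 0% = agonist EC80 plus vehicle and 100% = vehicle without agonist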
TAAR1 antag conf = human TAAR1 antagonists, retest of hits, confirmation, cell-based, fluorescence; 40% of 2,400 active; shares compounds with TAAR1 antagonist; TAAR1-expressing cells, fluorescence antagonist read-out; inhibition, % at 3 µM; in the data active = inhibition above about 49%;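 also: CHO-Ga16 host cells challenged with agonist PEA near its EC80; 0% = agonist at EC80 plus vehicle and 100% = vehicle with no agonist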
Ga16 nonsel ag = calcium activation in Ga16-expressing cells, counter-screen for TAAR1 antagonist project, cell-based, fluorescence | shares compounds with TAAR1 antagonist | agonist counterscreen | activation, % at 3 µM | 18% of 2,400 active | AID 651953, 2012; in the data active = activation above about 12%;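 also: 0% = vehicle wells and 100% = saturating stimulus response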
TAAR1 ag count = TAAR1 activation by candidate antagonists – cell-based, fluorescence, counter-screen for TAAR1 antagonist project; 2% of 2,400 active; AID 651955, 2012; shares compounds with TAAR1 antagonist; hTAAR1 cell line, agonist mode; activation, % at 3 µM; in the data active = activation above about 37%;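 also: CHO cells stably expressing TAAR1 with calcium dye readout; 0% = DMSO vehicle and 100% = full agonist response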
* = called active by the depositor; nt = not tested or not shown. The list is not random: actives were taken first. Their share in the collection is about 4.6%.

SMILES	CHO parental Ca	GPR7 antagonist	OX1R antag-1	OX1R antag-2	TAAR1 agonist	TAAR1 antagonist	TAAR1 nonsel count	TAAR1 antag conf	Ga16 nonsel ag	TAAR1 ag count
CN(C)CC(C)(C)CNC(=O)C1CCN(Cc2ccccc2O)CC1	-5.6	0.2	24.3	-10.4	8.4	20.4	nt	nt	nt	nt
Cc1ccccc1N1C(=O)c2ccccc2N2C(=O)c3ccccc3C12 (centres undefined)	-1.7	5.0	22.9	-7.6	-1.1	-11.4	nt	nt	nt	nt
CCOc1ccc(NC(=O)CN(C)C(=O)c2cc(-c3ccncc3)nc3ccccc23)cc1OCC	-17.8	nt	12.1	-16.4	8.4	66.8*	30.4*	42.9	6.9	6.7
CCOc1ccccc1N1CC(O)=C(c2nc3ccccc3s2)C1=N	-8.6	14.4	10.6	20.3	22.7	65.6*	26.4*	41.2	12.2*	10.4
CCOC(=O)C1CSCCS(=O)(=O)N1Cc1ccc(C)cc1 (centres undefined)	nt	nt	nt	nt	2.0	-10.2	nt	nt	nt	nt
COc1ccc2cc(C3=CC(=O)CC(C)(C)C3=O)ccc2c1	nt	nt	nt	nt	6.6	60.7*	26.5*	43.5	6.5	5.8
COc1ccc(OC)c(NC(=O)CCC(=O)Oc2ccc(C)cc2)c1	-5.3	-11.1	13.1	3.9	0.1	-1.6	nt	nt	nt	nt
CS(=O)(=O)N1CCN(c2ccccc2NC(=S)NC(=O)c2ccco2)CC1	-20.2	-5.3	-1.9	-18.3	16.1	48.6*	28.8*	44.3	8.9	7.7
O=C(Nc1cccc(S(=O)(=O)N2CCCCCC2)c1)c1cncc(Br)c1	-22.2	nt	9.4	-35.4	9.9	61.0*	37.4*	53.0*	10.5	14.5
O=C(COC(=O)c1cnccn1)c1ccc(-c2ccccc2)cc1	11.6	nt	23.1	-12.0	2.8	1.4	nt	nt	nt	nt
NC(=O)c1ccccc1NCC(=O)c1ccc(Cl)cc1	8.1	9.2	-10.6	-5.2	-1.6	-11.4	nt	nt	nt	nt
CCOc1ccc2[nH]c(=O)c(CN(Cc3nnnn3Cc3ccco3)C3CCCCC3)cc2c1	-21.0	-9.5	29.3	-15.6	26.1	54.3*	28.1*	58.2*	8.2	13.6
Cn1c(CC(=O)c2ccc(Br)cc2)[n+](C)c2ccccc21	11.2	-7.1	10.2	0.8	0.1	1.0	nt	nt	nt	nt
CCOC(=O)N1CCC(NC(=O)c2ccc3c(c2)sc2nc(-c4ccccc4)cn23)CC1	-15.1	4.7	15.1	-6.8	16.8	57.1*	30.9*	35.2	9.6	7.6
COc1ccc(-c2ccc3c(n2)CCCN3S(=O)(=O)c2ccccc2)cc1	nt	nt	nt	nt	7.2	77.9*	37.7*	52.1*	9.9	7.9
CN(CC(=O)Nc1ccc(Cl)cc1)C(=O)c1cc(-c2cccs2)nn1-c1ccccc1	-34.3	nt	14.2	-34.1	3.4	66.4*	24.6*	42.1	6.0	3.7
CC(C)Oc1ccccc1-c1cc(C(=O)N/N=C/c2cccnc2)c2ccccc2n1	-27.1	-24.3	19.5	-23.4	9.3	49.6*	20.8	30.3	6.3	4.6
O=c1c2ccccc2nc2n1CCc1ccc(Br)cc1-2	nt	nt	nt	nt	0.4	-19.0	nt	nt	nt	nt

Source: PubChem BioAssay (The Scripps Research Institute Molecular Screening Center)
